In PMC7962621 (Cell, 2019):

Experiments:
[1] = relative to native insulin; ref Wang et al., 2018; cited from earlier work
[2] = system: CD4 T cells from DQ8+ T1D subjects; assay: CFSE proliferation assay with immobilized peptide/DQ8 complexes, T1D subjects; assay type: cell-based, human; settings: peptide-loaded DQ8 immobilized (10 μM), 7 days, CFSElow CD4 T cells; n = 3
Method in brief: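 Freshly isolated PBMCs were washed in warm PBS and labelled with 1 μM CFSE for 1–2 min at 37 °C, then quenched with chilled medium. Thrombin-cleaved, CLIP-free DQ8 monomers (0.5 μM) were loaded with peptide (100 μM) for 72 h at 37 °C in pH 5.5 citrate phosphate buffer, then immobilized in wells. Unstimulated cells served as negative control and anti-CD3/CD28 as positive control.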

DQ8 = settings: two registers placing nonacidic residues at P1 and P9; background statement; cited from earlier work

Row | Substance | Fold potency vs native insulin B:9–23 [1] | Stimulation of CD4 T cells from DQ8+ T1D subjects [2] | Binding of insulin B:9–23 peptide to DQ8 (DQ8)
1 | SHLVEALYLVCGEEG [mimotope] | 100 fold | – | –
2 | SHLVEELYLVAGEEG [superagonist] | about 1,000 fold | – | –
3 | CARQRFWSGPLFDYW [h-Id] | – | no significant responses | –
4 | native insulin: insulin B:9–23 peptide SHLVEALYLVCGERG | – | no significant responses | binds poorly to DQ8
